TAAR1 agonist – agonists of human TAAR1; AID 624467; CHO RD-HGA16 TAAR1, Fluo-8 calcium fluorescence; vehicle wells 0%, saturating PEA agonist 100%; Q96RJ0; activation, % at 3 µM; 360,000 tested, 0.99% active;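 active means activation above the mean activation of all test compounds in the run plus 3 SD, cut at about 38% in these data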
Target sequence (Q96RJ0 whole entry, looked up): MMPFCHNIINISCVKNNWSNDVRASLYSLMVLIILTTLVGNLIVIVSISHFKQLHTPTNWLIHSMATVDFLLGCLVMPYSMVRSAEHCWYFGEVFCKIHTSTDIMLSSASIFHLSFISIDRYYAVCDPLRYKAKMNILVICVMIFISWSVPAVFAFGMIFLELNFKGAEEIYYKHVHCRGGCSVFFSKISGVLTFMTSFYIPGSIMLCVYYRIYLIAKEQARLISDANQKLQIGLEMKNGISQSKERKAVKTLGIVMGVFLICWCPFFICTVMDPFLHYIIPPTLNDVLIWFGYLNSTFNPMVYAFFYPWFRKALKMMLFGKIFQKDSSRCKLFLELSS
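Test system: RD-HGA16 (CHO) cells co-expressing Gα16 and hTAAR1 | Doses: Single dose, 3 µM | Schedule: 17-24 h seeding, 75 min 37 °C dye, 30 min RT | Evaluation: % activation from peak over basal fluorescence ratio, DMSO-to-PEA scaled | Technique: Kinetic Fluo-8 calcium fluorescence | Benchmarks: Low control DMSO, high control PEA (EC100)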
HCV NS3 hel inh – inhibitors of Hepatitis C virus NS3 helicase; inhibition, % at 10.9 µM; 290,000 tested, 0.56% active; NS3 helicase DNA unwinding, Cy5 molecular beacon fluorescence;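 active means inhibition above the mean of all tested compounds plus 3 SD, set per campaign, cut at about 35% in these data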;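 further: 0% = DMSO wells and 100% = thioflavine S control wells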
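Assay system: hepatitis C virus NS3 helicase domain fragment enzyme. Also added: annealed dual-labelled DNA beacon duplex, ATP-started. Timing: 1 h reaction at 25 °C, ATP-initiated. Technique: Cy5 fluorescence at 0 and 60 min, beacon hairpin quenching. Evaluation: % inhibition of unwinding. Replication: one well per compound.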
core dimer inh – HCV core protein dimerization inhibition. TR-FRET GST/Flag-core106 dimerization, 1536-well. inhibition, % at 5 µM. 300,000 tested, 0.33% active. AID 1899;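 active means inhibition above the mean of all tested compounds plus 3 SD, set per screening campaign, cut at about 45% in these data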
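Test system: GST/Flag-tagged HCV core106 proteins; Medium: KF-containing HEPES buffer, pH 7.45, DTT, CHAPS, BSA; Times: compound-protein-antibody incubation 4 h at 22.5 °C; Detection: TR-FRET 671 and 617 nm emission; Benchmarks: wells lacking GST-core106 and wells with excess unlabelled core106.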
rCAG binder – r(CAG) repeat RNA binding. TO-PRO-1 dye displacement fluorescence. inhibition, % at 3 µM. 370,000 tested, 1.3% active;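 active means inhibition above the plate cutoff, the mean of all test compounds on that plate plus 3 SD, cut at about 35% in these data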;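 further: 0% = DMSO alone and 100% = 100 µM mitoxantrone as full dye displacement; higher means more dye released from RNA so lower well fluorescence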
TAAR1 antag – human TAAR1 antagonism. inhibition, % at 3 µM. Q96RJ0. 360,000 tested, 1.5% active. CHO RD-HGA16 TAAR1, Fluo-8 calcium fluorescence, antagonist;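 active means inhibition above a per-plate cutoff, the mean inhibition of test compounds on that plate plus 3 SD, cut at about 49% in these data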;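 further: 0% = DMSO plus EC80 beta-PEA response and 100% = DMSO alone without agonist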
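Test system: RD-HGA16 CHO cells with stable hTAAR1 and Gα16 / Probe or stimulus: EC80 β-phenethylamine stimulus / Times: seeding 17-24 h prior, 75-min 37 °C, 30-min RT dye loading / Detection: Fluo-8 calcium-sensitive fluorescence / Read-out basis: % inhibition scaled between DMSO and EC80 PEA controls / Repeats: singlicate, one well per test compound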
* marks the source's active call; other numbers are inactive results; / = not tested or not shown. This is a sample that favours compounds with a hit; in the whole collection about 3.7% have one here.

SMILES	TAAR1 agonist	HCV NS3 hel inh	core dimer inh	rCAG binder	TAAR1 antag
COc1ccc2ccccc2c1/C=N/NC(=O)c1nnn(-c2nonc2N)c1C(C)C	7	0	6	12	55*
COc1cccc(OCc2cc(/C=N/NC(=O)c3ccn[nH]3)ccc2OC)c1	3	4	48*	11	13
CC(C)(C)c1ccc(NC(=O)Nc2ccc(F)cc2)cc1	12	8	2	6	94*
COc1ccc(OC2C(=O)N(Cc3ccc(F)cc3)C2c2ccc(OC)c(OC)c2)cc1 (stereo not drawn)	5	-10	0	-8	28
CCOC(=O)c1cn(CC#N)c2cc(F)c(F)cc2c1=O	3	4	-3	0	-5
COc1ccc(-n2nc(C(=O)NCC(=O)NC3CCCCCC3)c3ccccc3c2=O)cc1OC	10	4	-5	-3	50*
O=C(NCc1ccco1)c1ccc(S(=O)(=O)N2CCCCC2)cc1	0	20	-2	-3	4
CCc1ccccc1SCc1noc(C(=O)NCC2CCCO2)c1C(=O)O (stereo not drawn)	2	12	-10	19	4
O=c1c2c3nc4ccccc4nc3n(Cc3ccccc3)c2ncn1Cc1ccco1	2	31	/	37*	-5
CC(C)(C)OC(=O)CNC(=O)c1[nH]cnc1C(=O)Nc1ccc(CNC(=O)OC(C)(C)C)cc1	27	/	0	2	59*
COC(=O)CN1C(=O)S/C(=C/c2ccc(N3CCCCC3)o2)C1=O	100*	32	-27	9	60*
CCOc1ccccc1NC(=O)C(OC(=O)c1ccccc1NS(=O)(=O)c1cccs1)c1ccccc1 (stereo not drawn)	3	4	22	6	6
COc1ccc(-n2sc3ccc(F)cc3c2=O)cc1	50*	/	/	8	45
Cc1ccc(NC(=O)CSc2nn(-c3ccccc3)c(=S)s2)cc1S(=O)(=O)N(C)C	10	-17	10	11	51*
CC(C)CC(=O)N1CCc2cc(S(=O)(=O)N(C)Cc3ccco3)ccc21	/	/	/	3	/
Nc1ccc2c(c1)Cc1cc([N+](=O)[O-])ccc1-2	24	1	-12	2	32
O=C(Nc1ccccc1)Nc1ccc2snnc2c1	40*	5	3	5	17
O=C(Nc1nc2c(s1)CN(Cc1ccccc1)CC2)c1cccc(S(=O)(=O)N2CCc3ccccc32)c1	38*	-90	-35	-48	21
COCCCNC(=S)N1CCN(c2nc(-c3ccc(F)cc3)cs2)CC1	9	-16	12	-3	52*
O=C(/C=C\c1cn(-c2ccccc2)nc1-c1ccccc1)Nc1nccs1	2	2	15	5	51*
CCOC(=O)COc1ccc(S(=O)(=O)Nc2ccc(C)cc2)cc1	50*	4	7	2	7
O=C(NN1C(=O)C2C3C=CC(C3)C2C1=O)c1ccccc1 (stereo not drawn)	1	0	2	-2	-9
O=C(N[C@H]1C[C@@H]2O[C@@H](CO)CC[C@@H]2O[C@@H]1CCc1ccc(-c2cccnc2)cc1)c1cccc(F)c1	/	/	/	1	/
O=C(Cc1ccccc1)NNC(=O)Nc1cccc(Cl)c1	1	0	0	0	-12
Cc1ccc(NC(=O)c2ccc(NCCc3ccccc3)c([N+](=O)[O-])c2)cc1F	1	18	13	0	6
SMILES	TAAR1 agonist	HCV NS3 hel inh	core dimer inh	rCAG binder	TAAR1 antag
CCCCN(C)C(=O)CN1C(=O)C2CCCCN2C(=O)c2ccccc21 (stereo not drawn)	/	/	/	4	/
COc1cc(/C=C2\SC(c3ccc(C)cc3)=NC2=O)cc(OC)c1O	15	-5	-40	17	-11
O=C(CSc1nnnn1-c1cccc2c1CCCC2)N1CCCCC1	45*	-6	3	-8	8
COc1cc(OC)c(-c2sc(Nc3ccccc3)n[n+]2-c2ccc(F)cc2)cc1OC	3	27	2	-2	-17
Cn1nc(-c2ccc(Cl)cc2)nc2c(=O)n(C)c(=O)nc1-2	/	8	68*	/	/
O=C(/C=C/c1ccc([N+](=O)[O-])cc1)c1ccco1	0	4	14	3	6
O=C(COC(=O)c1c2c(nc3ccccc13)/C(=C\c1cccs1)CCC2)Nc1ccccc1	3	2	10	21	20

Bioassay records: PubChem, The Scripps Research Institute Molecular Screening Center
